Results as given in ChEMBL document CHEMBL5058577, “EUbOPEN Chemogenomics Library 2 (Multiplex)” (2022).

Tested on: U2OS
Test: Multiplex assay against U2OS
Assay type: toxicity, cell-based
Details: human
Outline: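 Tubulin, mitochondrial-mass and membrane-permeability phenotypes are per cents of healthy-nucleus cells. Cells were gated by CellPathfinder machine learning into Hoechst high-intensity objects or normal cells, normal cells into healthy, pyknosed or fragmented nuclei, and pyknosed cells into mitotic or apoptotic. Before that, live cells stained at seeding with Hoechst33342, BioTracker Green Microtubule Cytoskeleton Dye, MitoTracker Red and Annexin V Alexa Fluor 680 were imaged on a CQ1 microscope at 37°C and 5% CO2 after compound addition.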

[1] = 12 h, 1 µM, compound concentration 1 uM, replicate 1
[2] = 12 h, 1 µM, compound concentration 1 uM, replicate 2
[3] = 12 h, 10 µM, compound concentration 10 uM, replicate 1
[4] = 12 h, 10 µM, compound concentration 10 uM, replicate 2
[5] = 24 h, 1 µM, compound concentration 1 uM, replicate 1
[6] = 24 h, 1 µM, compound concentration 1 uM, replicate 2
[7] = 24 h, 10 µM, compound concentration 10 uM, replicate 1
[8] = 24 h, 10 µM, compound concentration 10 uM, replicate 2
[9] = 48 h, 1 µM, compound concentration 1 uM, replicate 1
[10] = 48 h, 1 µM, compound concentration 1 uM, replicate 2
[11] = 48 h, 10 µM, compound concentration 10 uM, replicate 1
[12] = 48 h, 10 µM, compound concentration 10 uM, replicate 2

CCCn1c(=O)c2[nH]c(C3CCCC3)nc2n(CCC)c1=O [1,3-DIPROPYL-8-CYCLOPENTYLXANTHINE [DPCPX]]
Population Apoptotic (%) [1]: 87%
Population Fragmented Nuclei (%) [1]: 25%
Population Healthy Nuclei (%) [1]: 64%
Population Hoechst High Intensity Objects (%) [1]: 1%
Population Membrane Permeable-Phenotype (%) [1]: 1%
Population Mitochondria Different-Phenotype (%) [1]: 3%
Population Mitotic Cells (%) [1]: 12%
Population Normal (%) [1]: 98%
Population Pyknosed Nuclei (%) [1]: 9%
Population Tubulin-Different-Phenotype (%) [1]: 1%
Total Cell Count [1]: 250
Population Apoptotic (%) [2]: 93%
Population Fragmented Nuclei (%) [2]: 15%
Population Healthy Nuclei (%) [2]: 72%
Population Hoechst High Intensity Objects (%) [2]: 0%
Population Membrane Permeable-Phenotype (%) [2]: 7%
Population Mitochondria Different-Phenotype (%) [2]: 4%
Population Mitotic Cells (%) [2]: 6%
Population Normal (%) [2]: 100%
Population Pyknosed Nuclei (%) [2]: 12%
Population Tubulin-Different-Phenotype (%) [2]: 5%
Total Cell Count [2]: 125
Population Apoptotic (%) [3]: 68%
Population Fragmented Nuclei (%) [3]: 30%
Population Healthy Nuclei (%) [3]: 60%
Population Hoechst High Intensity Objects (%) [3]: 2%
Population Membrane Permeable-Phenotype (%) [3]: 5%
Population Mitochondria Different-Phenotype (%) [3]: 1%
Population Mitotic Cells (%) [3]: 31%
Population Normal (%) [3]: 97%
Population Pyknosed Nuclei (%) [3]: 9%
Population Tubulin-Different-Phenotype (%) [3]: 3%
Total Cell Count [3]: 206
Population Apoptotic (%) [4]: 100%
Population Fragmented Nuclei (%) [4]: 21%
Population Healthy Nuclei (%) [4]: 69%
Population Hoechst High Intensity Objects (%) [4]: 3%
Population Membrane Permeable-Phenotype (%) [4]: 6%
Population Mitochondria Different-Phenotype (%) [4]: 9%
Population Mitotic Cells (%) [4]: 0%
Population Normal (%) [4]: 96%
Population Pyknosed Nuclei (%) [4]: 8%
Total Cell Count [4]: 96
Population Apoptotic (%) [5]: 83%
Population Fragmented Nuclei (%) [5]: 24%
Population Healthy Nuclei (%) [5]: 68%
Population Hoechst High Intensity Objects (%) [5]: 3%
Population Membrane Permeable-Phenotype (%) [5]: 5%
Population Mitochondria Different-Phenotype (%) [5]: 3%
Population Mitotic Cells (%) [5]: 16%
Population Normal (%) [5]: 96%
Population Pyknosed Nuclei (%) [5]: 7%
Population Tubulin-Different-Phenotype (%) [5]: 4%
Total Cell Count [5]: 261
Population Apoptotic (%) [6]: 87%
Population Fragmented Nuclei (%) [6]: 13%
Population Healthy Nuclei (%) [6]: 74%
Population Hoechst High Intensity Objects (%) [6]: 2%
Population Membrane Permeable-Phenotype (%) [6]: 8%
Population Mitotic Cells (%) [6]: 12%
Population Normal (%) [6]: 97%
Population Pyknosed Nuclei (%) [6]: 11%
Total Cell Count [6]: 138
Population Apoptotic (%) [7]: 89%
Population Fragmented Nuclei (%) [7]: 27%
Population Healthy Nuclei (%) [7]: 64%
Population Hoechst High Intensity Objects (%) [7]: 2%
Population Membrane Permeable-Phenotype (%) [7]: 7%
Population Mitochondria Different-Phenotype (%) [7]: 0%
Population Mitotic Cells (%) [7]: 10%
Population Normal (%) [7]: 97%
Population Pyknosed Nuclei (%) [7]: 8%
Population Tubulin-Different-Phenotype (%) [7]: 0%
Total Cell Count [7]: 234
Population Apoptotic (%) [8]: 100%
Population Fragmented Nuclei (%) [8]: 21%
Population Healthy Nuclei (%) [8]: 71%
Population Hoechst High Intensity Objects (%) [8]: 4%
Population Membrane Permeable-Phenotype (%) [8]: 3%
Population Mitochondria Different-Phenotype (%) [8]: 3%
Population Mitotic Cells (%) [8]: 0%
Population Normal (%) [8]: 95%
Population Pyknosed Nuclei (%) [8]: 6%
Total Cell Count [8]: 120
Population Apoptotic (%) [9]: 86%
Population Fragmented Nuclei (%) [9]: 20%
Population Healthy Nuclei (%) [9]: 69%
Population Hoechst High Intensity Objects (%) [9]: 1%
Population Membrane Permeable-Phenotype (%) [9]: 3%
Population Mitochondria Different-Phenotype (%) [9]: 1%
Population Mitotic Cells (%) [9]: 13%
Population Normal (%) [9]: 98%
Population Pyknosed Nuclei (%) [9]: 10%
Population Tubulin-Different-Phenotype (%) [9]: 2%
Total Cell Count [9]: 364
Population Apoptotic (%) [10]: 92%
Population Fragmented Nuclei (%) [10]: 17%
Population Hoechst High Intensity Objects (%) [10]: 2%
Population Membrane Permeable-Phenotype (%) [10]: 8%
Population Mitochondria Different-Phenotype (%) [10]: 4%
Population Mitotic Cells (%) [10]: 8%
Population Normal (%) [10]: 97%
Population Pyknosed Nuclei (%) [10]: 13%
Population Tubulin-Different-Phenotype (%) [10]: 3%
Total Cell Count [10]: 196
Population Apoptotic (%) [11]: 77%
Population Fragmented Nuclei (%) [11]: 24%
Population Healthy Nuclei (%) [11]: 62%
Population Hoechst High Intensity Objects (%) [11]: 2%
Population Membrane Permeable-Phenotype (%) [11]: 4%
Population Mitochondria Different-Phenotype (%) [11]: 1%
Population Mitotic Cells (%) [11]: 22%
Population Normal (%) [11]: 97%
Population Pyknosed Nuclei (%) [11]: 12%
Population Tubulin-Different-Phenotype (%) [11]: 3%
Total Cell Count [11]: 322
Population Apoptotic (%) [12]: 100%
Population Fragmented Nuclei (%) [12]: 19%
Population Healthy Nuclei (%) [12]: 73%
Population Hoechst High Intensity Objects (%) [12]: 3%
Population Membrane Permeable-Phenotype (%) [12]: 5%
Population Mitochondria Different-Phenotype (%) [12]: 3%
Population Mitotic Cells (%) [12]: 0%
Population Normal (%) [12]: 96%
Population Pyknosed Nuclei (%) [12]: 6%
Population Tubulin-Different-Phenotype (%) [12]: 0%
Total Cell Count [12]: 165
